Source: ChEMBL document CHEMBL1129409, “5-HT1D receptor agonist properties of novel 2-[5-[[(trifluoromethyl)sulfonyl]oxy]indolyl]ethylamines and their use as synthetic intermediates” (J Med Chem, 1996)

Columns and labels:
D(2) dopamine receptor = D(2) dopamine receptor (Rattus norvegicus, UniProt P61169); assay: Binding affinity for rat dopamine D2 receptor expressed in CHO-K1 cells; type: cell-based
Procedure, shortened: (§1)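 CHO cell membranes expressing cloned human 5-HT1A, 5-HT1Dα or 5-HT1Dβ receptors, or rat D2 receptors (20-60 µg protein). Radioligands: [3H]-8-OH-DPAT (5-HT1A), [3H]-5-HT (5-HT1D), [3H]U-86170 (D2). Buffers at pH 7.4: 50 mM Tris/5 mM MgCl2 (5-HT1A); the same with 0.1% ascorbic acid (5-HT1D); 20 mM HEPES/10 mM MgSO4 (D2). Nonspecific binding defined with lisuride, serotonin and haloperidol respectively. 11 concentrations in duplicate, 1 h at room temperature (5-HT1D protected from light), filtration.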

[1] = molecular target: T1, 5-hydroxytryptamine receptor 1D (Homo sapiens, UniProt P28221); assay: Ratio of receptor binding affinities of 5-hydroxytryptamine 1D receptor alpha vs 5-hydroxytryptamine 1D receptor beta
Target sequence in this assay (P28221 whole entry): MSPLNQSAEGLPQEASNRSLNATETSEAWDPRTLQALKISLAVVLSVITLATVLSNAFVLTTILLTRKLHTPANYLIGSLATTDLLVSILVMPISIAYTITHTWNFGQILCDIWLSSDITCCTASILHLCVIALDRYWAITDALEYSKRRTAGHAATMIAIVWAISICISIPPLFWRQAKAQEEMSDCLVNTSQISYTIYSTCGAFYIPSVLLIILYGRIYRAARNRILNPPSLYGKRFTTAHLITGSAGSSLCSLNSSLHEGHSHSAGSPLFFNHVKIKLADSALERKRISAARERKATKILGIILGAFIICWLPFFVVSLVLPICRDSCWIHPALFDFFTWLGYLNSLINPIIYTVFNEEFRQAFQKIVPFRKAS

[2] = molecular target: T1, 5-hydroxytryptamine receptor 1D; assay: (§2) Compound was tested for binding affinity against cloned human 5-hydroxytryptamine 1D receptor alpha expressed in CHO-K1 cells.; type: cell-based
Procedure, shortened: as §1, with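 “protein).” for “protein). Radioligands: [3H]-8-OH-DPAT (5-HT1A), [3H]-5-HT (5-HT1D), [3H]U-86170 (D2).”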
Target sequence in this assay (P28221 whole entry): as above

[3] = molecular target: T2, 5-hydroxytryptamine receptor 1A (Homo sapiens, UniProt P08908); assay: Compound was tested for binding affinity against cloned human 5-hydroxytryptamine 1A receptor expressed in CHO-K1 cells.; type: cell-based
T2 sequence (P08908 whole entry): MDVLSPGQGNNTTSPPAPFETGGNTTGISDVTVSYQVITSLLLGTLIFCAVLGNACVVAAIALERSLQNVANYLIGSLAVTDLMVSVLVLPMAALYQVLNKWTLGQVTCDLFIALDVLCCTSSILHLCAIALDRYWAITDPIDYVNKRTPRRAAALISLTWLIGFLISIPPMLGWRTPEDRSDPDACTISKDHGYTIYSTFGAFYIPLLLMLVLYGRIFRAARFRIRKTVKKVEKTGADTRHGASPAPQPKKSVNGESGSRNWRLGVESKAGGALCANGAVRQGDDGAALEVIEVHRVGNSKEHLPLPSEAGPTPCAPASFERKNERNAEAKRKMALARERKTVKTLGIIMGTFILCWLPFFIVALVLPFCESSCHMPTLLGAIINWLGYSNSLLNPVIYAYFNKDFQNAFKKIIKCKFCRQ
Procedure, shortened: as §1, with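 “protein).” for “protein). Radioligands: [3H]-8-OH-DPAT (5-HT1A), [3H]-5-HT (5-HT1D), [3H]U-86170 (D2).”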

[4] = molecular target: T1, 5-hydroxytryptamine receptor 1D; assay: Compound was tested for binding affinity against human 5-hydroxytryptamine 1D receptor alpha clones expressed in human embryonic kidney (HEK 293) cells line.; type: cell-based, HEK293
Procedure, shortened: (§3)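 HEK 293 microsomal membranes expressing human 5-HT1Dα or 5-HT1Dβ, in 50 mM Tris-HCl buffer with 4 mM CaCl2, 0.1% ascorbic acid, pargyline and leupeptine. [3H]-5-HT (final 0.01-150 nM) incubated with membranes and displacer for 30 min at 25 °C. Glass-fibre filtration, then scintillation counting. Nonspecific binding taken with 10^-5 M 5-HT. Nonlinear least-squares fitting (EBDA/LIGAND); mean ± SEM, n=3.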
Target sequence in this assay (P28221 whole entry): as the sequence (P28221 whole entry) above

[5] = molecular target: T1, 5-hydroxytryptamine receptor 1D; assay: as §2; type: cell-based; procedure, shortened: as §1; remark: listed apart in the source
[6] = molecular target: T3, 5-hydroxytryptamine receptor 1B (Homo sapiens, UniProt P28222); assay: Compound was tested for binding affinity against human 5-hydroxytryptamine 1D receptor beta clones expressed in human embryonic kidney (HEK 293) cells line.; type: cell-based, HEK293; procedure, shortened: as §3
T3 sequence (P28222 whole entry): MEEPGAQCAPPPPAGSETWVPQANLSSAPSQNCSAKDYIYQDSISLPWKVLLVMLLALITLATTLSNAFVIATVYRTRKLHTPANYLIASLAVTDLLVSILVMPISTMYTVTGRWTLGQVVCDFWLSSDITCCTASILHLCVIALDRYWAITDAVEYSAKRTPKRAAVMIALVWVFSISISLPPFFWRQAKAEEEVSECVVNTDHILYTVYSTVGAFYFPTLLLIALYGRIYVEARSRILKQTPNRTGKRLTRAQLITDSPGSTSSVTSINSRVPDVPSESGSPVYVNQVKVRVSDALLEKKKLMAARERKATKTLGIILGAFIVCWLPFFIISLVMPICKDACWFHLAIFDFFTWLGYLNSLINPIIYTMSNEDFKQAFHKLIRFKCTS

[7] = Distribution coefficient (LogD) of compound reported; type: physicochemical; settings: octanol/water
Procedure, shortened: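 log D calculated with Pallas version 1.2.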

[8] = molecular target: T1, 5-hydroxytryptamine receptor 1D; assay: Displacement of [3H]-5-HT from human 5-hydroxytryptamine 1D receptor alpha expressed in HEK 293 cells; type: cell-based, HEK293; procedure, shortened: as §3
Target sequence in this assay (P28221 whole entry): as the sequence (P28221 whole entry) above

Cavia porcellus [9] = assay: The level of 5-HIAA (prefrontal cortex) measured by means of HPCL with electrochemical detection methods at 25 (umol/kg, sc); type: functional
Procedure, shortened: (§4)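 Male Dunkin-Hartley guinea pigs dosed sc in 0.25% methylcellulose (citric acid added for free bases), 5 mL/kg. Decapitated 60 min after dosing; prefrontal cortex and hypothalamus dissected on ice and stored at -80 °C. 5-HT and 5-HIAA measured by HPLC-electrochemical detection. Expressed as % of vehicle controls, mean ± SEM (n=4-5); ANOVA with Fisher's PLSD.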

Cavia porcellus [10] = assay: The level of 5-HT (prefrontal cortex) measured by means of HPCL with electrochemical detection methods at 25 (umol/kg, sc); type: functional; procedure, shortened: as §4
Cavia porcellus [11] = assay: The level of 5-HIAA (hypothalamus) measured by means of HPCL with electrochemical detection methods at 25 (umol/kg, sc); type: functional; procedure, shortened: as §4
Cavia porcellus [12] = assay: Effect of 25 (umol/kg, sc) compound on guinea pig rectal temperature (Hypothermia); type: functional
Procedure, shortened: (§5)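 Male guinea pigs housed individually at least 1 h before testing, groups of five. Compound given sc in 0.25% methylcellulose (equimolar citric acid for free bases), 5 mL/kg. Rectal probe inserted 3-4 cm; temperature read before dosing and at 60 min. Reported as change from the 0 min value, mean ± SEM (n=4-5).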

Cavia porcellus [13] = assay: The level of 5-HT (hypothalamus) measured by means of HPCL with electrochemical detection methods at 25 (umol/kg, sc); type: functional; procedure, shortened: as §4
Rattus norvegicus [14] = assay: 5-HTP accumulation in Rat brain striatum when Reserpine given 24 hr before decapitation & 45 & 30 min before 10 umol/kg test drug; type: functional
Procedure, shortened: (§6)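 Rats reserpinized (5 mg/kg ip) 24 h before test compound (10 µmol/kg sc in saline, 1.0 mL/kg). NSD 1015 (100 mg/kg) given 15 min after test compound; decapitation 30 min later. Regions stored at -70 °C, homogenized in TCA, supernatant analysed by HPLC-electrochemical detection. Output is 5-HTP in µg/g wet tissue, mean ± SEM (striatum n=8, others n=4); one-way ANOVA with post hoc t-test.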

Rattus norvegicus [15] = assay: 5-HTP accumulation in Rat brain hippocampus when Reserpine given 24 hr before decapitation & 45 & 30 min before 10 umol/kg test drug; type: functional; procedure, shortened: as §6
Cavia porcellus [16] = assay: The level of 5-HT (prefrontal cortex) measured by means of HPCL with electrochemical detection methods at 12.5 (umol/kg, sc); type: functional; procedure, shortened: as §4
Cavia porcellus [17] = assay: The level of 5-HT (hypothalamus) measured by means of HPCL with electrochemical detection methods at 50(umol/kg, sc); type: functional; procedure, shortened: as §4
Cavia porcellus [18] = assay: The level of 5-HIAA(prefrontal cortex) measured by means of HPCL with electrochemical detection methods at 12.5 (umol/kg, sc); type: functional; procedure, shortened: as §4
Rattus norvegicus [19] = assay: 5-HTP accumulation in Rat brain accumbens when Reserpine given 24 hr before decapitation & 45 & 30 min before 10 umol/kg test drug; type: functional; procedure, shortened: as §6
Cavia porcellus [20] = assay: The level of 5-HT (hypothalamus) measured by means of HPCL with electrochemical detection methods at 12.5 (umol/kg, sc); type: functional; procedure, shortened: as §4
Cavia porcellus [21] = assay: The level of 5-HT (prefrontal cortex) measured by means of HPCL with electrochemical detection methods at 50(umol/kg, sc); type: functional; procedure, shortened: as §4
Cavia porcellus [22] = assay: The level of 5-HIAA (hypothalamus) measured by means of HPCL with electrochemical detection methods at 12.5 (umol/kg, sc); type: functional; procedure, shortened: as §4
[23] = molecular target: T3, 5-hydroxytryptamine receptor 1B; assay: Compound was tested for binding affinity against cloned human 5-hydroxytryptamine 1D receptor beta expressed in CHO-K1 cells.; type: cell-based
Cavia porcellus [24] = assay: The level of 5-HIAA (hypothalamus) measured by means of HPCL with electrochemical detection methods at 50(umol/kg, sc); type: functional; procedure, shortened: as §4
Cavia porcellus [25] = assay: The level of 5-HIAA (prefrontal cortex) measured by means of HPCL with electrochemical detection methods at 50(umol/kg, sc); type: functional; procedure, shortened: as §4
Cavia porcellus [26] = assay: Effect of 12.5 (umol/kg, sc) compound on guinea pig rectal temperature (Hypothermia); type: functional; procedure, shortened: as §5
Rattus norvegicus [27] = assay: 5-HTP accumulation in Rat brain frontal cortex when Reserpine given 24 hr before decapitation & 45 & 30 min before 10 umol/kg test drug; type: functional; procedure, shortened: as §6
Cavia porcellus [28] = assay: Effect of 50(umol/kg, sc) compound on guinea pig rectal temperature (Hypothermia); type: functional; procedure, shortened: as §5
[29] = molecular target: T3, 5-hydroxytryptamine receptor 1B; assay: Compound was tested for binding affinity against cloned human 5-HT1D beta receptor expressed in CHO-K1 cells.; type: cell-based; procedure, shortened: as §1

Sequence of D(2) dopamine receptor (P61169 whole entry): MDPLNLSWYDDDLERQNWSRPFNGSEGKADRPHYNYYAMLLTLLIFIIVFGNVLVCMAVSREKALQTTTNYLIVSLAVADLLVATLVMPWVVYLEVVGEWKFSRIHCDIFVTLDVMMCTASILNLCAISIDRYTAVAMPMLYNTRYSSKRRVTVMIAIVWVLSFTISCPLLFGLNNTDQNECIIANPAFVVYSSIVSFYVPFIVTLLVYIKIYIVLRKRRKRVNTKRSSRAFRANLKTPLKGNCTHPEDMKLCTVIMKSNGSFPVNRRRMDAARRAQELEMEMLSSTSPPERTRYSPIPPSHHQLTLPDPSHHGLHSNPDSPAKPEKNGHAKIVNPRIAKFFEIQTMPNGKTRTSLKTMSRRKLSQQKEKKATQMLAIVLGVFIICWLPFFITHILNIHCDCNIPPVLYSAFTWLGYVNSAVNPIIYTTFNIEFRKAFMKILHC

| Compound | Ki (D(2) dopamine receptor) [nM] | Ratio [1] | Ki [2] [nM] | Ki [3] [nM] | IC50 [4] [nM] | IC50 [6] [nM] | logD [7] | Ki [23] [nM] | further results |
| --- | --- | --- | --- | --- | --- | --- | --- | --- | --- |
| CCN(CC)CCc1c[nH]c2ccc(OS(=O)(=O)C(F)(F)F)cc12 | 637 | 14.3 | 12 | 27 | 21 | 530 | 1.31 |  | Ki [5]: 171 nM |
| CN(C)CCc1c[nH]c2ccc(OCc3ccccc3)cc12 |  |  |  |  |  |  | 2.28 |  | IC50 [8]: 25 nM; IC50 [5]: 76 nM |
| CNS(=O)(=O)Cc1ccc2[nH]cc(CCN(C)C)c2c1 | > 218 |  |  |  |  |  |  |  | Others (Cavia porcellus [9]): 129%; Others (Cavia porcellus [10]): 119%; Others (Cavia porcellus [11]): 133%; Others (Cavia porcellus [12]): -0.14; Others (Cavia porcellus [13]): 122% |
| CN(C)CCc1c[nH]c2ccc(OS(=O)(=O)C(F)(F)F)cc12 | 538 | 10 | 3.2 | 40 | 8.4 | 98 | 1.41 | 32 | 5-HTP accumulation (Rattus norvegicus [14]): 0.28 µg/g; Accumulation (Rattus norvegicus [14]): 75.7%; 5-HTP accumulation (Rattus norvegicus [15]): 0.28 µg/g; Accumulation (Rattus norvegicus [15]): 100%; Others (Cavia porcellus [16]): 104%; Others (Cavia porcellus [17]): 123%; Others (Cavia porcellus [18]): 59%; 5-HTP accumulation (Rattus norvegicus [19]): 0.4 µg/g; Accumulation (Rattus norvegicus [19]): 81.6%; Others (Cavia porcellus [20]): 97%; Others (Cavia porcellus [21]): 129%; Others (Cavia porcellus [22]): 66%; Others (Cavia porcellus [24]): 54%; Others (Cavia porcellus [25]): 46%; Others (Cavia porcellus [26]): -1.7; 5-HTP accumulation (Rattus norvegicus [27]): 0.37 µg/g; Accumulation (Rattus norvegicus [27]): 78.8%; Others (Cavia porcellus [28]): -1.72 |
| CCCN(CCC)CCc1c[nH]c2ccc(OS(=O)(=O)C(F)(F)F)cc12 | 502 | 1.3 | 190 | 23 | 170 | 660 | 2.21 |  | Ki [29]: 246 nM |
| NCCc1c[nH]c2ccc(OS(=O)(=O)C(F)(F)F)cc12 | 658 | 5 | 2.8 | 18 |  |  | -0.24 | 14 |  |
